M1 agonist – M1 muscarinic receptor agonists, primary screen, CHO-M1 cells, Fluo-4 calcium, agonist mode | AID 626, 2007 | Fluo-4 calcium fluorescence; active compounds read high | B-score at 10 µM | 64,000 tested, 3% active;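 active = fluorescence rise, raw or as B-score row- and column-corrected plate score, outside the 99.7% band of its plate's samples, either direction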
S1P1 ag pot – S1P1 agonists and agonism potentiators, primary screen, cell-based, primary and confirmation screens, CRE-bla reporter | S1P1 CRE-bla cells, forskolin, beta-lactamase FRET, potentiator mode; S1P1 agonist co-added at EC20, 2 nM; 100% = saturating reference agonist, 0% = basal | activation, % at 9.5 µM | 56,000 tested, 0.57% active;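 active = activation above a cutoff set at the mean activation of all tested compounds plus 3 SD, cut at about 54% in these data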;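 also: forskolin at 4 µM as EC80 and the EC20 agonist is SEW2871; 100% = SEW2871 at its EC100 plus forskolin at EC80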
TNAP act mid DEA – human TNAP enzyme activators, primary screen, biochemical, luminescent, intermediate phosphate acceptor level; purified TNAP, CDP-star luminescence, 100 mM DEA, 30 min; active compounds read high; scale: 0 levamisole-inhibited, 1 vehicle-only enzyme; activation factor at 20 µM; 64,000 tested, under 10 active; AID 813, 2007;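 active = activation factor of at least 2 at 20 µM, relative to controls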
D1 allo mod – D1 CRE-luciferase signal change, two-sided – cell-based, HEK293 D1, dopamine EC30, D1 allosteric modulator project, primary screen; D(1A) dopamine receptor (Homo sapiens), P21728; dopamine EC30 potentiation; actives deviate in either direction; B-score at 10 µM; 58,000 tested, 5.9% active; AID 641, 2007;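 active = luminescence count or its row- and column-corrected plate score outside the 99.7% band of the plate's sample wells, on either side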
Target sequence (P21728 whole entry, looked up): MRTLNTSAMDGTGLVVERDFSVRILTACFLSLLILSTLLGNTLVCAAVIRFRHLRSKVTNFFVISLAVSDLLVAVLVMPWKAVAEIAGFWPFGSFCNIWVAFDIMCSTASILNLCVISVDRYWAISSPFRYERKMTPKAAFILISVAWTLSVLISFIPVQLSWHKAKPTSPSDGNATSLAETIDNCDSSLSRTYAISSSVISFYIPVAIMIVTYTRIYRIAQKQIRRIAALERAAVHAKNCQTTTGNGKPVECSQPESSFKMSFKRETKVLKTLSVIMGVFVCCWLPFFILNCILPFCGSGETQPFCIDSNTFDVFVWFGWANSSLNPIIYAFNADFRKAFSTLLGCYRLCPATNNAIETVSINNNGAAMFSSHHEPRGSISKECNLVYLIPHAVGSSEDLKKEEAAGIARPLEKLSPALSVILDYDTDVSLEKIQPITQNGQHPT
M1 antag – antagonists of rat M1 muscarinic receptor. Muscarinic acetylcholine receptor M1 (Rattus norvegicus), P08482. B-score at 10 µM. 64,000 tested, 3.4% active. CHO-M1 cells, Fluo-4 calcium, ACh EC80 antagonist mode; active compounds read low. AID 628, 2007;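 active = calcium fluorescence response, raw or row-and-column corrected B-score, differing from the plate sample mean either way at a set confidence level, mostly lower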
S1P3 ag – human S1P3 receptor agonists, primary screen, cell-based, primary and confirmation, NFAT-BLA reporter; S1P3 NFAT-BLA reporter cells, agonism, FRET ratio; relative to 1 µM S1P, basal subtracted; activation, % at 4.5 µM; 60,000 tested, 0.1% active; AID 373, 2006;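 active = activation above the screen-wide mean plus 3 SD, cut at about 4.5% in these data, passing the limit was not always enough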
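Measure – % activation relative to 1 µM S1P (100%), per plate · System – stable CHO line with human S1P3, Gα16, NFAT-BLA reporter · Timing – cells plated overnight, compound 4 h 37 °C, substrate 2 h RT · Technique – fluorescent BLA substrate, ex 405 nm, em 460/535 nm ratio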
D1 mod confirm – D1 receptor positive allosteric modulators, retest, confirmation, cell-based, HEK293 D1, CRE-luciferase, duplicate | shares compounds with D1 allo mod | dopamine EC30 potentiation; active compounds read high | luminescence at 10 µM | 2,200 tested, 88% active | AID 642, 2007;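 active = luminescence in either of two replicates above the same-plate mean plus 3 SD of the low-dose dopamine control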
D1 no dopamine – D1 receptor agonism without dopamine, confirmation, mechanism study for D1 allosteric modulator project, cell-based, HEK293 D1, CRE-luciferase, secondary assay 1; shares compounds with D1 allo mod; 1,900 tested, 0.8% active; luminescence at 10 µM; luminescence, no dopamine; active compounds read high; in the data active = luminescence above about 3900
Isoprot counter – counter-screen for D1 modulators: isoproterenol response in HEK293 cells. shares compounds with D1 allo mod. HEK293 D1 CRE-luciferase, isoproterenol EC30 counter-screen; active compounds read high. luminescence at 10 µM. 2,200 tested, 63% active. AID 647;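 active = luminescence in either replicate above plate mean of wells with a partly effective reference agonist dose plus 3 SD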;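 also: isoproterenol raises cAMP through native beta-adrenoceptor Gs so signal bypasses D1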
The depositor's hits bear a star. Sampled rows, rich in hits. Any-hit rate of the full collection: about 11%.

CC12CC(NC(=O)N1c1cccc(C(=O)N3CCN(c4ccccc4F)CC3)c1)c1ccccc1O2 (stereo not given) was read as M1 agonist 2.5, TNAP act mid DEA 1, D1 allo mod 3.5*, M1 antag 0.35, D1 mod confirm 4916, D1 no dopamine 1480 and Isoprot counter 2372.
Screening Cc1nc(SCC#N)c2c(C)c(C)sc2n1 returned M1 agonist 0.28, S1P1 ag pot -43, TNAP act mid DEA 0.9, D1 allo mod 5.8*, M1 antag -0.92, S1P3 ag 0, D1 mod confirm 13352*, D1 no dopamine 1616 and Isoprot counter 3812*.
For COc1ccc(NC(=O)CSc2nc3ccccc3c(=O)n2-c2ccc3c(c2)OCO3)c(OC)c1 the results were M1 agonist -0.34, S1P1 ag pot 17, TNAP act mid DEA 0.9, D1 allo mod 3.9*, M1 antag -0.89, S1P3 ag 1, D1 mod confirm 8076*, D1 no dopamine 1568 and Isoprot counter 3720*.
`O=c1n(-c2cccc(Cl)c2)c(=O)n2n1CCC2` gave M1 agonist -0.39, S1P1 ag pot -3, TNAP act mid DEA 1, D1 allo mod 0.45, M1 antag 0.16 and S1P3 ag -1.
`COc1ccc(C(=O)NC(C)c2nnc(SCC(=O)Nc3nc4ccccc4s3)n2C)cc1` (stereo not given) gave M1 agonist 0, TNAP act mid DEA 1, D1 allo mod -0.22, M1 antag 0.5 and S1P3 ag 0.
`Cc1ccc(CNC(=O)CN(C)S(=O)(=O)c2cccc3nsnc23)cc1` gave M1 agonist -0.053, S1P1 ag pot -22, TNAP act mid DEA 0.9, D1 allo mod -0.021, M1 antag 0.57 and S1P3 ag -1.
O=C(Oc1ccc2ccc(=O)oc2c1)N1CCOCC1 was read as M1 agonist -0.86, S1P1 ag pot -3, TNAP act mid DEA 0.8, D1 allo mod 3.1*, M1 antag -0.0094, S1P3 ag 0, D1 mod confirm 5096, D1 no dopamine 1644 and Isoprot counter 2872.
Screening CCN(CC)S(=O)(=O)c1cccc(-c2nnc(SCCOc3ccccc3)o2)c1 returned M1 agonist -0.47, S1P1 ag pot 6, TNAP act mid DEA 0.9, D1 allo mod 14*, M1 antag -0.45, S1P3 ag 0, D1 mod confirm 5768, D1 no dopamine 1568 and Isoprot counter 2704.
CCN(CC)CCNC(=O)c1c(C)oc2cc(Br)c(OC)cc12 was read as M1 agonist -0.34, S1P1 ag pot 21, TNAP act mid DEA 0.9, D1 allo mod -1, M1 antag -0.37 and S1P3 ag -2.
`CCOC(=O)c1sc(NS(=O)(=O)c2ccc(NC(C)=O)cc2)nc1C` gave M1 agonist -0.055, S1P1 ag pot -7, TNAP act mid DEA 0.8, D1 allo mod 0.1, M1 antag -0.036 and S1P3 ag 0.
Screening Cc1ccc(CSc2nnc(-c3cccs3)n2C)cc1 returned M1 agonist -0.4, S1P1 ag pot 2, TNAP act mid DEA 0.9, D1 allo mod 0.16, M1 antag -0.23 and S1P3 ag 0.
Screening O=C(Nc1ccc2snnc2c1)N1CCN(c2ccccc2)CC1 returned M1 agonist 0.068, TNAP act mid DEA 0.9, D1 allo mod -1.3 and M1 antag -0.54.
Screening CC1(C)Cc2c(sc3c2c(=N)n(Cc2ccco2)c(=O)n3Cc2ccc(Cl)cc2)CO1 returned M1 agonist 0.0031, TNAP act mid DEA 0.9, D1 allo mod 25*, M1 antag -0.048, D1 mod confirm 24660*, D1 no dopamine 1604 and Isoprot counter 8816*.
`O=C(Cn1cccc1C(=O)c1ccccc1)NCc1cccs1` gave M1 agonist 0.2, S1P1 ag pot 1, TNAP act mid DEA 1, D1 allo mod -0.57, M1 antag -0.16 and S1P3 ag -1.
Screening Cc1ccc2c(c1)[nH]c1c(=O)n(CCN3CCNCC3)cnc12 returned M1 agonist -2, S1P1 ag pot 21, TNAP act mid DEA 0.9, D1 allo mod -0.35, M1 antag 0.55 and S1P3 ag 0.
Screening CC(C)(C)Nc1nc(NC(C)(C)C)nc(-n2ccnc2)n1 returned M1 agonist 1.1, S1P1 ag pot -17, TNAP act mid DEA 1, D1 allo mod 5.7*, M1 antag -0.28, S1P3 ag 0, D1 mod confirm 17956*, D1 no dopamine 2972 and Isoprot counter 3732*.
CS(=O)(=O)c1nc(-c2ccccc2)cc(C(F)(F)F)n1 was read as M1 agonist 0.026, TNAP act mid DEA 0.9, D1 allo mod 4.1*, M1 antag -0.0034, D1 mod confirm 6308* and Isoprot counter 2188.
`c1ccc(Oc2nc(Oc3ccccc3)nc(N3CCOCC3)n2)cc1` gave M1 agonist -1, S1P1 ag pot -28, TNAP act mid DEA 1, D1 allo mod 3.7*, M1 antag -0.43, S1P3 ag 0, D1 mod confirm 6884* and Isoprot counter 2828*.
CCCCOc1ccc(C(=O)N2CCC(C)CC2)cc1 was read as M1 agonist 0.67, S1P1 ag pot -12, TNAP act mid DEA 0.9, D1 allo mod -0.061, M1 antag 0.084 and S1P3 ag 0.

High-throughput results: PubChem, several laboratories
